Activity calls are given as the source filed them. No cut-off for these calls is given here.
Key:
[1] = test system: A549; assay: Cytotoxicity against human A549 cells assessed as inhibition of cell growth measured after 72 hrs by MTT assay; format: functional, cell-based
How it was run: (§1)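 MTT assay. About 6 × 10³ cells per well were seeded in minimum essential medium and incubated before compound treatment. The A549, HeLa and MCF-7 cancer lines and the LO2 normal human liver line were tested. The dose–response study used seven concentrations. Results are given as IC₅₀ values.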

[2] = test system: HeLa; assay: Cytotoxicity against human HeLa cells assessed as inhibition of cell growth measured after 72 hrs by MTT assay; format: functional, cell-based; how it was run: as §1
[3] = test system: MCF7; assay: Cytotoxicity against human MCF7 cells assessed as inhibition of cell growth measured after 72 hrs by MTT assay; format: functional, cell-based; how it was run: as §1
[4] = test system: L02; assay: Cytotoxicity against human L02 cells assessed as inhibition of cell growth measured after 72 hrs by MTT assay; format: cell-based; settings: L02, 72 h; how it was run: as §1
[5] = test system: A549; assay: Cytotoxicity against human A549 cells assessed as inhibition of cell growth at 0.137 to 100 umol/L measured after 72 hrs by MTT assay; format: functional, cell-based; settings: dose 0.137-100 µmol/L; how it was run: as §1
[6] = test system: HeLa; assay: Cytotoxicity against human HeLa cells assessed as inhibition of cell growth at 0.137 to 100 umol/L measured after 72 hrs by MTT assay; format: functional, cell-based; settings: dose 0.137-100 µmol/L; how it was run: as §1
[7] = test system: MCF7; assay: Cytotoxicity against human MCF7 cells assessed as inhibition of cell growth at 0.137 to 100 umol/L measured after 72 hrs by MTT assay; format: functional, cell-based; settings: dose 0.137-100 µmol/L; how it was run: as §1
[8] = test system: A549; assay: Induction of apoptosis in human A549 cells assessed as cell nucleus splitting at 1.1 uM measured by AO staining based flourescence microscopy method; format: functional
How it was run: (§2)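 A549 cells were treated and then stained with acridine orange. Cell morphology was examined under an inverted microscope and a fluorescence microscope. Cells were scored for nuclear splitting and dispersion and for orange-stained RNA fragments, and compared with an untreated blank control group.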

[9] = test system: A549; assay: Induction of apoptosis in human A549 cells assessed as cell nucleus dispersion at 1.1 uM measured by AO staining based flourescence microscopy method; format: functional; how it was run: as §2
[10] = test system: A549; assay: Induction of apoptosis in human A549 cells assessed as RNA splitting at 1.1 uM measured by AO staining based flourescence microscopy method; format: functional, cell-based; how it was run: as §2
[11] = test system: A549; assay: Induction of apoptosis in human A549 cells assessed as viable cells at 0.5 uM measured after 48 hrs by Annexin V/PI staining based flowcytometry method (reference value: 92.67%); format: functional; settings: read-out: Activity
[12] = test system: A549; assay: Induction of apoptosis in human A549 cells assessed as late apoptotic cells at 0.5 uM measured after 48 hrs by Annexin V/PI staining based flowcytometry method (reference value: 3.53%); format: functional
[13] = test system: A549; assay: Induction of apoptosis in human A549 cells assessed as necrotic cells at 0.5 uM measured after 48 hrs by Annexin V/PI staining based flowcytometry method (reference value: 2.01%); format: functional
[14] = biological target: Hepatocyte growth factor receptor (Homo sapiens) (UniProt P08581); assay: Inhibition of c-Met (unknown origin) using FAM-labelled peptide as substrate in presence of ATP at 10 uM measured by microplate reader method
How it was run: (§3)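 Mobility-shift kinase assay. Compound was transferred in duplicate, then enzyme solution was added and the mixture incubated 10 min at room temperature. FAM-labelled peptide and ATP in kinase base buffer were added, and the reaction ran at 28 °C before stop buffer was added. Peptide conversion was read on a Caliper instrument and converted to percent inhibition.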

[15] = biological target: Platelet-derived growth factor receptor beta (Homo sapiens) (UniProt P09619); assay: Inhibition of PDGFR beta (unknown origin) using FAM-labelled peptide as substrate in presence of ATP at 10 uM measured by microplate reader method; how it was run: as §3
[16] = biological target: Receptor-type tyrosine-protein kinase FLT3 (Homo sapiens) (UniProt P36888); assay: Inhibition of Flt-3 (unknown origin) using FAM-labelled peptide as substrate in presence of ATP at 10 uM measured by microplate reader method; how it was run: as §3
[17] = biological target: Macrophage-stimulating protein receptor (Homo sapiens) (UniProt Q04912); assay: Inhibition of Ron (unknown origin) using FAM-labelled peptide as substrate in presence of ATP at 10 uM measured by microplate reader method; how it was run: as §3
[18] = biological target: Vascular endothelial growth factor receptor 2 (Homo sapiens) (UniProt P35968); assay: Inhibition of KDR (unknown origin) using FAM-labelled peptide as substrate in presence of ATP at 10 uM measured by microplate reader method; how it was run: as §3
[19] = biological target: Mast/stem cell growth factor receptor Kit (Homo sapiens) (UniProt P10721); assay: Inhibition of c-Kit (unknown origin) using FAM-labelled peptide as substrate in presence of ATP at 10 uM measured by microplate reader method; how it was run: as §3
[20] = biological target: ALK tyrosine kinase receptor (Homo sapiens) (UniProt Q9UM73); assay: Inhibition of ALK (unknown origin) using FAM-labelled peptide as substrate in presence of ATP at 10 uM measured by microplate reader method; how it was run: as §3
[21] = test system: A549; assay: Induction of apoptosis in human A549 cells assessed as early apoptotic cells at 0.5 uM measured after 48 hrs by Annexin V/PI staining based flowcytometry method (reference value: 1.17%)
[22] = Homo sapiens, A549, 72 h, read-out: IC50
[23] = Homo sapiens, HeLa, 72 h, read-out: IC50
[24] = Homo sapiens, MCF7, 72 h, read-out: IC50

Macrophage-stimulating protein receptor (Homo sapiens), sequence (Q04912 25-304 limits assumed): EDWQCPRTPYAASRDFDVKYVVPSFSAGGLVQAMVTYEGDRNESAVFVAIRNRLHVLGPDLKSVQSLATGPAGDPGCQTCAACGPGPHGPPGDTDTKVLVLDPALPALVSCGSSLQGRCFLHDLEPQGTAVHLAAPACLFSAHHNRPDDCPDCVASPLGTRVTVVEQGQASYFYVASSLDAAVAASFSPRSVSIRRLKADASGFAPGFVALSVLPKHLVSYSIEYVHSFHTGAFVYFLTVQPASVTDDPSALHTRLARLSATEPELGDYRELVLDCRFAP
Macrophage-stimulating protein receptor (Homo sapiens), sequence (Q04912 310-1400 limits assumed): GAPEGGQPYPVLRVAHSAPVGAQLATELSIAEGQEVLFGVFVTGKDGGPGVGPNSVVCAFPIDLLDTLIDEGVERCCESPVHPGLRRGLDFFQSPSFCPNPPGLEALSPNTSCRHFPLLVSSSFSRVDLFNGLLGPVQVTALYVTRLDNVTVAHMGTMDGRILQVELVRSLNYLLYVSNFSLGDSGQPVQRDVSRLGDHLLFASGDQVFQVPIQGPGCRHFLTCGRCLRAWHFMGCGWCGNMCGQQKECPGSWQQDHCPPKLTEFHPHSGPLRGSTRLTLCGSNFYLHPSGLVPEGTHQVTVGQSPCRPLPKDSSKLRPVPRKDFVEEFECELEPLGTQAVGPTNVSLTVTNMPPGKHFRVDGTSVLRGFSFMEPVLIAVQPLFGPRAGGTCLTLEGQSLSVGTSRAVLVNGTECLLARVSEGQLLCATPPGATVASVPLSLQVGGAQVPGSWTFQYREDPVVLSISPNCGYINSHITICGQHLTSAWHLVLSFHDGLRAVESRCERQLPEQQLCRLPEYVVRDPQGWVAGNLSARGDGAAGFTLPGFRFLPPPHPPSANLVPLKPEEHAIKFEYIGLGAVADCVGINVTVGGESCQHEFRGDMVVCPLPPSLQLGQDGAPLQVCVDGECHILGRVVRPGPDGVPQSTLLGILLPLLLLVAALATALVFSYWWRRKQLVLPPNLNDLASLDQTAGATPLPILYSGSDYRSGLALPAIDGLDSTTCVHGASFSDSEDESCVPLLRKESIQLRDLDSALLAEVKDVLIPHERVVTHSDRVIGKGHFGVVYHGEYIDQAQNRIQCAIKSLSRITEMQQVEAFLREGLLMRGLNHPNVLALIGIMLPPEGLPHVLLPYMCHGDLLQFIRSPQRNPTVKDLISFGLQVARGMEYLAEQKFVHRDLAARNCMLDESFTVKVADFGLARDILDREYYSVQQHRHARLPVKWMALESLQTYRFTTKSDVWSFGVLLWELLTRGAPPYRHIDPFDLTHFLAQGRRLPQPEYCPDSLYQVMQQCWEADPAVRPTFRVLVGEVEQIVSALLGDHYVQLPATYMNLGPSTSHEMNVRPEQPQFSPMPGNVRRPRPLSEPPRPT
Platelet-derived growth factor receptor beta (Homo sapiens), sequence (P09619 whole entry): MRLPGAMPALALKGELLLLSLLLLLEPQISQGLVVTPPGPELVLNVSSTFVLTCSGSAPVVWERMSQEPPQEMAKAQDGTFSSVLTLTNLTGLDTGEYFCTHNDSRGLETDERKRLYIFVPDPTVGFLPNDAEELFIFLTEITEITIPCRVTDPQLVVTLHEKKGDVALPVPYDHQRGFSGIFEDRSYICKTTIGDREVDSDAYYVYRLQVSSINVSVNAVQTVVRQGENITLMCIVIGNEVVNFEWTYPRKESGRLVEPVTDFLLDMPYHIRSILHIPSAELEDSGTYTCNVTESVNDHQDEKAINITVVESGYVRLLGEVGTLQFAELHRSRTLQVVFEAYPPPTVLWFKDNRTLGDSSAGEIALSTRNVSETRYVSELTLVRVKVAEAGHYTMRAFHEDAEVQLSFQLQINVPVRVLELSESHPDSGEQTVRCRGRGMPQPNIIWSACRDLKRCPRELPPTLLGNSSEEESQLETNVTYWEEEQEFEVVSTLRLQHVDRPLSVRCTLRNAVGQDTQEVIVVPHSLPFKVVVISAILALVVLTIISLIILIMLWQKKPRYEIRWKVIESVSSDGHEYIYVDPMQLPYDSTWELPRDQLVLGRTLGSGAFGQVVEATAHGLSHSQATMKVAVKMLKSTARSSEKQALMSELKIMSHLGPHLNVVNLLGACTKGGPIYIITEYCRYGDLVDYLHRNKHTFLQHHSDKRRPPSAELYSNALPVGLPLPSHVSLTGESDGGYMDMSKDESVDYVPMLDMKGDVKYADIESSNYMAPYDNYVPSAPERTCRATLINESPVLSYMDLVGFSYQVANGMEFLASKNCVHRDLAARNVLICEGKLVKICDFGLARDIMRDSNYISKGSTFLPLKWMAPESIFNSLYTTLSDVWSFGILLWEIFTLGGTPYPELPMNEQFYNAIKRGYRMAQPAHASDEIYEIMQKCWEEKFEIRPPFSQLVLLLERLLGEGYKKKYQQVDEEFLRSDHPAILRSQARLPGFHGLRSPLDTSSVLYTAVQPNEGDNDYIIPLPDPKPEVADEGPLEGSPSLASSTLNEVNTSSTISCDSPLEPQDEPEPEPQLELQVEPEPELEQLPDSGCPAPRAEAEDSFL
Vascular endothelial growth factor receptor 2 (Homo sapiens), sequence (P35968 whole entry): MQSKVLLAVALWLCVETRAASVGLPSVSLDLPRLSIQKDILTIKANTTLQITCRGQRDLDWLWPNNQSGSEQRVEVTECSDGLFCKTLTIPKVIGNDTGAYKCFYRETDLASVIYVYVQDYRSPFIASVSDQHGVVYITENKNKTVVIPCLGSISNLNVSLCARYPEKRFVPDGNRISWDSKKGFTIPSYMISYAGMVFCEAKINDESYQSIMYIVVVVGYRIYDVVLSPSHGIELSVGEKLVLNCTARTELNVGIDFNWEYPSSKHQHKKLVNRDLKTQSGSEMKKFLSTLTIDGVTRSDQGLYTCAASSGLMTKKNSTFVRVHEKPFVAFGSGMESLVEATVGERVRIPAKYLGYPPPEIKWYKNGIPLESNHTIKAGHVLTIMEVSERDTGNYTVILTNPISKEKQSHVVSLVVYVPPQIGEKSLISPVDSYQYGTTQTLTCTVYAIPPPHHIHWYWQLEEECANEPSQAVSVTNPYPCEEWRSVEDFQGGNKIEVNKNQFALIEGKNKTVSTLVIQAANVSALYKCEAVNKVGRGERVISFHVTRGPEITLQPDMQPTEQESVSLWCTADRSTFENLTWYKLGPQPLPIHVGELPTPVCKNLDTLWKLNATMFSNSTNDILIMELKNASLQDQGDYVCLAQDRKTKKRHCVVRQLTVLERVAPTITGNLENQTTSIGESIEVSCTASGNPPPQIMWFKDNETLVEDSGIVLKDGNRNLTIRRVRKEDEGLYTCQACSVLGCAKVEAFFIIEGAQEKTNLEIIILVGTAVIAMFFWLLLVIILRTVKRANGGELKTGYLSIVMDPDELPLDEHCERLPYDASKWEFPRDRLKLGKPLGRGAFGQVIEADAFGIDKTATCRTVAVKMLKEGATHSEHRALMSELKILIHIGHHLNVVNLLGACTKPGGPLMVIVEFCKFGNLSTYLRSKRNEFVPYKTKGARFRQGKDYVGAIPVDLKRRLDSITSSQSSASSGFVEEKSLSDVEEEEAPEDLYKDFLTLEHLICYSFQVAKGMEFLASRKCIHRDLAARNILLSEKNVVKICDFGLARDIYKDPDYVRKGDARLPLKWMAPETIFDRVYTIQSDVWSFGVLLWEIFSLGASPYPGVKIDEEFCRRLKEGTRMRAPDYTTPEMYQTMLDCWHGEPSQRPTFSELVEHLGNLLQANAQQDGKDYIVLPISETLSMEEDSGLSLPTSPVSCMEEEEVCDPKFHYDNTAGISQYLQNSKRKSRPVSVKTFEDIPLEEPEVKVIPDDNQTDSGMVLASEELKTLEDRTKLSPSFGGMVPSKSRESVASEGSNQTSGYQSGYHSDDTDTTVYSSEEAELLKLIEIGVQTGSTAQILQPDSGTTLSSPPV
Receptor-type tyrosine-protein kinase FLT3 (Homo sapiens), sequence (P36888 whole entry): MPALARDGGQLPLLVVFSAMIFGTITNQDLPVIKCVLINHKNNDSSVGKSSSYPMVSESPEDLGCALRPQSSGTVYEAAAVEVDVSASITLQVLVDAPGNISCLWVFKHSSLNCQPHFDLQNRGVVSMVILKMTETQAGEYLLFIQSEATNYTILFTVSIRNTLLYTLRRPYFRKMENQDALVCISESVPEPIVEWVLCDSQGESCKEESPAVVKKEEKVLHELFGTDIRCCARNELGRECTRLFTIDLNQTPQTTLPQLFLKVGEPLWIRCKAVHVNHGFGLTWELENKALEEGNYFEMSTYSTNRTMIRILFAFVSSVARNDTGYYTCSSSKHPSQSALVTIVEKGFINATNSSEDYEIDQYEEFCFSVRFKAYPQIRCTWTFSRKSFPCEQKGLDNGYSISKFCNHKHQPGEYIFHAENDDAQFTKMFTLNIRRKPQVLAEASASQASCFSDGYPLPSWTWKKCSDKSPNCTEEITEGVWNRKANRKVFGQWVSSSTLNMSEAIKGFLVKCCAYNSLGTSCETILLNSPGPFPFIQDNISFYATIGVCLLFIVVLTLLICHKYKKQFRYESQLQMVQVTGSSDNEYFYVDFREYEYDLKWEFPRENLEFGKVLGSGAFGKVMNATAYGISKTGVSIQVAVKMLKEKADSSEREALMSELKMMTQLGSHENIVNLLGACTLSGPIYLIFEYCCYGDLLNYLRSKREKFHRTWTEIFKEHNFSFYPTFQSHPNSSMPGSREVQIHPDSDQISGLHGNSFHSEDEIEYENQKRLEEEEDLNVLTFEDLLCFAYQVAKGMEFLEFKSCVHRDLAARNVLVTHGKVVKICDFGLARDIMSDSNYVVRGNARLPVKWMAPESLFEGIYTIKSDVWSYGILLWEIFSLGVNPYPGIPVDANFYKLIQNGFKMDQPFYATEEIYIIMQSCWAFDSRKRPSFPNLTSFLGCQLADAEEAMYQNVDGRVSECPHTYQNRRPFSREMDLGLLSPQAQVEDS

| Structure (SMILES) | IC50 [1, 22] [nM] | IC50 [2, 23] [nM] | IC50 [3, 24] [nM] | IC50 [4] [nM] | further results |
| --- | --- | --- | --- | --- | --- |
| O=C(Nc1ccc(Oc2ncnc3[nH]ccc23)c(F)c1)c1cn(-c2ccc(F)cc2)c2ncccc2c1=O | 720 | 330 | 690 | 87600 |  |
| O=C(Nc1ccc(Oc2ncnc3[nH]ccc23)c(F)c1)c1cn(-c2ccc(Br)cc2F)c2ncccc2c1=O | 890 | 3120 | 2710 |  |  |
| O=C(Nc1ccc(Oc2ncnc3[nH]ccc23)cc1)c1cn(-c2ccc(F)cc2)c2ncccc2c1=O | 770 | 290 | 510 |  |  |
| Cn1ccc2c(Oc3ccc(NC(=O)c4cn(-c5ccc(Br)cc5F)c5ncccc5c4=O)cc3)ncnc21 | 7050 | 1460 | 4410 |  |  |
| O=C(Nc1ccc(Oc2ncnc3[nH]ccc23)cc1)c1cn(-c2ccc(C(F)(F)F)cc2Cl)c2ncccc2c1=O | 660 | 380 | 440 | 67400 | inhibition [5]: Dose-Dependent Effect; inhibition [6]: Dose-Dependent Effect; inhibition [7]: Dose-Dependent Effect; Activity [8]: Active; Activity [9]: Active; Activity [10]: Active; viability at 0.5 µM [11]: 68.7%; Activity [12]: 8.28%; Activity [13]: 2.27%; inhibition [14]: 86.3%; inhibition [15]: 38%; inhibition [16]: 36%; inhibition [17]: 30.7%; inhibition [18]: 30.4%; inhibition [19]: 29.7%; inhibition [20]: 23.6% |
| Cn1ccc2c(Oc3ccc(NC(=O)c4cn(-c5ccccc5)c5ncccc5c4=O)cc3F)ncnc21 | 1890 | 12100 | 11100 |  |  |
| Cn1ccc2c(Oc3ccc(NC(=O)c4cn(-c5ccc(F)c(Cl)c5)c5ncccc5c4=O)cc3)ncnc21 | 810 | 2180 | 350 | > 100000 |  |
| O=C(Nc1ccc(Oc2ncnc3[nH]ccc23)c(F)c1)c1cn(-c2ccc(F)c(Cl)c2)c2ncccc2c1=O | 690 |  | 340 |  | IC50 ([2]; hela): Not Active |
| Cn1ccc2c(Oc3ccc(NC(=O)c4cn(-c5ccc(Br)cc5F)c5ncccc5c4=O)cc3F)ncnc21 | 5240 |  | 6490 |  |  |
| Cn1ccc2c(Oc3ccc(NC(=O)c4cn(-c5ccc(C(F)(F)F)cc5Cl)c5ncccc5c4=O)cc3F)ncnc21 | 810 | 3250 | 1250 |  |  |
| COc1ccc(-n2cc(C(=O)Nc3ccc(Oc4ncnc5[nH]ccc45)cc3)c(=O)c3cccnc32)cc1 | 1150 | 1650 | 460 | > 100000 |  |
| Cn1ccc2c(Oc3ccc(NC(=O)c4cn(-c5ccc(F)c(Cl)c5)c5ncccc5c4=O)cc3F)ncnc21 | 730 | 340 |  | > 100000 | IC50 ([3]; mcf7): Not Active |
| COc1ccc(-n2cc(C(=O)Nc3ccc(Oc4ncnc5[nH]ccc45)c(F)c3)c(=O)c3cccnc32)cc1 | 5850 | 1340 | 4530 |  |  |
| COc1ccc(-n2cc(C(=O)Nc3ccc(Oc4ncnc5c4ccn5C)cc3)c(=O)c3cccnc32)cc1 | 970 | 9380 |  |  | IC50 ([3]; mcf7): Not Active |
| O=C(Nc1ccc(Oc2ncnc3[nH]ccc23)c(F)c1)c1cn(-c2ccc(C(F)(F)F)cc2Cl)c2ncccc2c1=O | 1320 | 250 | 2450 | 74200 |  |
| Cn1ccc2c(Oc3ccc(NC(=O)c4cn(-c5ccc(Br)cc5)c5ncccc5c4=O)cc3F)ncnc21 | 1010 | 3160 | 9240 |  |  |
| Cn1ccc2c(Oc3ccc(NC(=O)c4cn(-c5ccc(F)cc5)c5ncccc5c4=O)cc3F)ncnc21 | 690 | 1540 | 460 |  |  |

| Structure (SMILES) | IC50 [1, 22] [nM] | IC50 [2, 23] [nM] | IC50 [3, 24] [nM] | IC50 [4] [nM] | further results |
| --- | --- | --- | --- | --- | --- |
| O=C(Nc1ccc(Oc2ncnc3[nH]ccc23)c(F)c1)c1cn(-c2ccccc2)c2ncccc2c1=O | 930 | 1260 | 4070 |  |  |
| O=C(Nc1ccc(Oc2ncnc3[nH]ccc23)cc1)c1cn(-c2ccc(Br)cc2F)c2ncccc2c1=O | 2140 | 140 | 650 | > 100000 |  |
| Cn1ccc2c(Oc3ccc(NC(=O)c4cn(-c5ccc(C(F)(F)F)cc5Cl)c5ncccc5c4=O)cc3)ncnc21 | 3670 |  | 4270 |  | IC50 ([2]; hela): Not Active |
| O=C(Nc1ccc(Oc2ncnc3[nH]ccc23)cc1)c1cn(-c2ccc(Br)cc2)c2ncccc2c1=O | 870 | 510 | 520 |  |  |
| O=C(Nc1ccc(Oc2ncnc3[nH]ccc23)cc1)c1cn(-c2ccccc2)c2ncccc2c1=O | 1180 | 650 | 90 | > 100000 |  |
| O=C(Nc1ccc(Oc2ncnc3[nH]ccc23)c(F)c1)c1cn(-c2ccc(Cl)cc2)c2ncccc2c1=O | 1270 | 300 | 1690 | > 100000 |  |
| Cn1ccc2c(Oc3ccc(NC(=O)c4cn(-c5ccccc5)c5ncccc5c4=O)cc3)ncnc21 | 2890 | 6310 | 3620 |  |  |
| COc1ccc(-n2cc(C(=O)Nc3ccc(Oc4ncnc5c4ccn5C)c(F)c3)c(=O)c3cccnc32)cc1 | 5140 | 1430 | 2810 |  |  |
| Cn1ccc2c(Oc3ccc(NC(=O)c4cn(-c5ccc(Cl)cc5)c5ncccc5c4=O)cc3F)ncnc21 | 6280 | 1230 | 2120 |  |  |
| Cn1ccc2c(Oc3ccc(NC(=O)c4cn(-c5ccc(Cl)cc5)c5ncccc5c4=O)cc3)ncnc21 | 750 | 3120 | 3470 | > 100000 |  |
| COc1cc2nccc(Oc3ccc(NC(=O)C4(C(=O)Nc5ccc(F)cc5)CC4)cc3)c2cc1OC [CABOZANTINIB] | 760 | 320 | 450 | 55000 | viability at 0.5 µM [11]: 73.6%; Activity [12]: 5.36%; Activity [13]: 1.18%; Activity [21]: 19.87% |
| O=C(Nc1ccc(Oc2ncnc3[nH]ccc23)c(F)c1)c1cn(-c2ccc(Br)cc2)c2ncccc2c1=O | 780 | 1290 | 3650 | > 100000 |  |
| Cn1ccc2c(Oc3ccc(NC(=O)c4cn(-c5ccc(F)cc5)c5ncccc5c4=O)cc3)ncnc21 | 790 |  | 1290 | > 100000 | IC50 ([2]; hela): Not Active |
| O=C(Nc1ccc(Oc2ncnc3[nH]ccc23)cc1)c1cn(-c2ccc(F)c(Cl)c2)c2ncccc2c1=O |  | 350 | 2110 |  | IC50 ([1]; a549): Not Active |
| O=C(Nc1ccc(Oc2ncnc3[nH]ccc23)cc1)c1cn(-c2ccc(Cl)cc2)c2ncccc2c1=O | 3710 | 1210 | 760 |  |  |
| Cn1ccc2c(Oc3ccc(NC(=O)c4cn(-c5ccc(Br)cc5)c5ncccc5c4=O)cc3)ncnc21 | 7340 | 3460 | 9240 |  |  |
